Bioassay records deposited in PubChem by The Scripps Research Institute Molecular Screening Center.
zfTRPN1 agonist: activates the zebrafish TRPN1 channel. HEK293 zebrafish TRPN1-YFP, Fluo-8 calcium fluorescence; 100% = response to 87 µM carbachol. actives 0.18% (n = 220,000). activation, % at 3 µM;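 active = activation above its plate's cutoff, the mean activation of test wells on that plate plus 3 SD, cut at about 19% in these data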;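 note: 0% = DMSO alone and 100% = 87 µM carbachol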
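Material: zebrafish TRPN1-YFP in HEK293 cells. Doses: one dose of 3 µM, 0.3% DMSO. Incubation: dye 1 h 37 °C plus 30 min RT. Measured by: intracellular calcium fluorescence with Fluo-8.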
TRPML3 agonist: activates the human TRPML3 channel | Q8TDD5 | actives 0.29% (n = 220,000) | activation, % at 3 µM | HEK293 TRPML3-YFP, Fluo-8 calcium fluorescence; 100% = the carbachol control signal;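 active = activation above its plate's cutoff, the mean activation of the plate's test wells plus 3 SD, cut at about 12% in these data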;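 note: 0% = DMSO only wells and 100% = carbachol wells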
Target sequence (Q8TDD5 whole entry, looked up): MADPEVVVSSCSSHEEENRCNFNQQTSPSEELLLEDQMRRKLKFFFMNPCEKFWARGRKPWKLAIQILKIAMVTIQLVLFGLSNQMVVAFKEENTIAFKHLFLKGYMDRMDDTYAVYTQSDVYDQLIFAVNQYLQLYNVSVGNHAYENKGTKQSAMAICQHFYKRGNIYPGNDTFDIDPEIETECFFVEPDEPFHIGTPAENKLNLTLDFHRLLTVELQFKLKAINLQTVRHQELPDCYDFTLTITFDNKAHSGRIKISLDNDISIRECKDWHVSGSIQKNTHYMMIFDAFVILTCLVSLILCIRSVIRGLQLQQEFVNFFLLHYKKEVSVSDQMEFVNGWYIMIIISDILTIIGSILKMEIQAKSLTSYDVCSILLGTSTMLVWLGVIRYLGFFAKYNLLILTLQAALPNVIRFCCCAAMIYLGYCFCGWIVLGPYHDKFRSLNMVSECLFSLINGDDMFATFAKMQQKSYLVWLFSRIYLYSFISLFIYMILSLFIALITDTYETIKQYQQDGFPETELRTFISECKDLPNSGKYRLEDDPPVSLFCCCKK
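Material: TRPML3-YFP stable HEK293 cells | Dosing: One concentration, 3 µM nominal, 0.3% DMSO | Timing: 125 s total fluorescence read per well | Technique: Fluo-8 calcium dye fluorescence, ex 470-495, em 515-575 nm | Measure: Percent activation from peak-to-basal fluorescence ratio, scaled between DMSO and carbachol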
OXTR agonist: human OXTR agonism. activation, % at 3 µM. actives 0.32% (n = 320,000). AID 2435. P30559. CHO-OTR cells, Fluo-8 calcium fluorescence; normalized: DMSO 0%, oxytocin 100%;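 active = activation above the mean of all tested compounds plus 3 SD, cutoff set per screening run, cut at about 20% in these data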;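 note: peak over basal fluorescence ratio from a 100 s FLIPR kinetic read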
V1aR counter: counter-screen for oxytocin receptor agonists: human V1a receptor agonists; CHO-V1R cells, Fluo-8 calcium fluorescence, agonist mode; 0% DMSO, 100% 3 nM vasopressin; activation, % at 3 µM; actives 0.25% (n = 320,000); AID 2797;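 active = activation above the mean activation of all tested compounds plus 3 SD, per screening run, cut at about 20% in these data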;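 note: signal is peak over basal fluorescence ratio across a 100 second FLIPR read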
OXTR potentiate: potentiates the human oxytocin receptor response; CHO-OTR cells, Fluo-8 calcium fluorescence, potentiator mode; 0% = oxytocin EC15, 100% = EC100; actives 0.061% (n = 320,000); P30559; activation, % at 3 µM;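 active = activation above that plate's cutoff, the mean activation of tested compounds plus 3 SD, cut at about 6.6% in these data, passing the limit was not always enough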;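 note: 100% uses oxytocin at 75 nM as the full agonist control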
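System: human OTR in CHO cells / Also added: sub-maximal oxytocin, roughly EC15 / Control set: EC15 oxytocin low, 75 nM oxytocin high / Schedule: 6 min compound pre-incubation at room temperature, 100 s kinetic read / Compound: single-point 3.0 µM / Replication: singlicate / Technique: Fluo-8 calcium dye fluorescence / Read-out basis: % activation of max/min ratio relative to oxytocin controls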
OXTR ag confirm: confirmation of human oxytocin receptor agonists; activation, % at 3 µM; actives 20% (n = 390); AID 434963; shares compounds with OXTR agonist; CHO-OTR cells, Fluo-8 calcium fluorescence, agonist;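 active = mean activation above about 20% derived from the earlier single-dose screen, limit read from the data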;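 note: peak over minimum fluorescence ratio per well during a 100 second FLIPR read; 0% = DMSO alone and 100% = oxytocin high control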
V1R ag counter 3x: activates V1a receptor in oxytocin agonist counter-screen. shares compounds with OXTR agonist. CHO-V1R cells, Fluo-8 calcium fluorescence. activation, % at 3 µM. actives 10% (n = 390);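 active = mean activation over triplicate exceeds the hit threshold set in the earlier primary screen, cut at about 20% in these data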;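 note: peak over basal fluorescence ratio within a 100 second read; 0% = DMSO alone and 100% = 3 nM vasopressin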
Starred values were filed as active, the others as inactive. Hits are enriched below; roughly 0.55% of the tested compounds scored in any of these assays.

Screening CN1CCCN(S(=O)(=O)c2ccc3ccccc3c2)CC1 returned OXTR agonist -0.6, V1aR counter -0.6 and OXTR potentiate -3.6.
`Cc1[nH]c2ccccc2c1C(=O)CN1C(=O)NC(C)(c2ccc(Cl)cc2Cl)C1=O` (centres undefined) gave zfTRPN1 agonist 6.6, TRPML3 agonist 1.6, OXTR agonist 32.0*, V1aR counter 19.8, OXTR potentiate -13.9, OXTR ag confirm 28.3* and V1R ag counter 3x 18.0.
For Cc1ccsc1/C=N/NC(=O)c1nnn(-c2nonc2N)c1C(C)C the results were OXTR agonist 21.7*, V1aR counter 4.8, OXTR potentiate -13.5, OXTR ag confirm -0.2 and V1R ag counter 3x 0.9.
Screening CCSc1nsc(NC(=O)Nc2cccc(F)c2)n1 returned OXTR agonist 19.8*, V1aR counter 15.7, OXTR potentiate -26.4, OXTR ag confirm 12.4 and V1R ag counter 3x 13.2.
For Cc1ccc(NC(=S)NC(=O)c2ccc(-c3ccc(Cl)cc3)o2)c(O)c1 the results were zfTRPN1 agonist -0.7, TRPML3 agonist 0.1, OXTR agonist 0.4, V1aR counter 1.2 and OXTR potentiate -0.9.
For NC(=S)NNC(=O)COc1ccccc1O the results were zfTRPN1 agonist 0.5, TRPML3 agonist 0.8, OXTR agonist -0.6, V1aR counter 0.8 and OXTR potentiate -16.2.
`Cc1ccc(S(=O)(=O)c2nnn3c2nc(NC2CCN(Cc4ccccc4)CC2)c2ccccc23)cc1C` gave OXTR agonist 20.3*, V1aR counter -0.4, OXTR potentiate -10.4, OXTR ag confirm -0.6 and V1R ag counter 3x -0.2.
`COc1ccccc1CNC(=O)CCNS(=O)(=O)c1cccc2nonc12` gave OXTR agonist 0.2, V1aR counter -0.5 and OXTR potentiate 0.7.
COc1ccc(Nc2nc(-c3ccccc3)nc3ccccc23)c(OC)c1 was read as zfTRPN1 agonist 0.7, TRPML3 agonist -0.2, OXTR agonist 29.7*, V1aR counter 5.8, OXTR potentiate -27.2, OXTR ag confirm -0.4 and V1R ag counter 3x 0.0.
Screening Cc1[nH]c2ccccc2c1C(=O)CSc1ccc(Cl)cc1 returned zfTRPN1 agonist 0.2, TRPML3 agonist 0.6, OXTR agonist -1.0, V1aR counter 1.0 and OXTR potentiate -21.7.
For Cc1[nH]n(-c2ccc(Cl)cc2)c(=O)c1C=Nc1ccc(S(=O)(=O)N2CCOCC2)cc1 the results were zfTRPN1 agonist 0.5, TRPML3 agonist 0.7, OXTR agonist 22.1*, V1aR counter 0.0, OXTR potentiate -11.1, OXTR ag confirm 1.3 and V1R ag counter 3x 0.3.
COc1ccc(S(=O)(=O)N2CCN(C(=O)c3ccco3)CC2)cc1C(C)(C)C was read as OXTR agonist 1.0, V1aR counter 4.3 and OXTR potentiate -5.4.
For Nc1ccc(Br)c2c1C(=O)c1ccccc1C2=O the results were zfTRPN1 agonist 12.3, TRPML3 agonist 8.9, OXTR agonist 33.6*, V1aR counter 10.1, OXTR potentiate -12.7, OXTR ag confirm 6.1 and V1R ag counter 3x 2.8.
`COc1ccccc1CCNC(=O)CCn1nc(C)c2c(C)n(-c3ccccc3)nc2c1=O` gave OXTR agonist -1.4, V1aR counter -1.1 and OXTR potentiate -3.9.
Screening CC[n+]1ccccc1/C=C1\Sc2ccc(C)cc2N1C returned OXTR agonist 0.2, V1aR counter -0.1 and OXTR potentiate -18.1.
CN(C)/C=N/NC(=O)c1ccccc1Cl was read as zfTRPN1 agonist 0.7, TRPML3 agonist 0.7, OXTR agonist 0.4, V1aR counter -0.4 and OXTR potentiate 8.4.
For CCc1ccc(Nc2n[n+](-c3ccccc3)c(-c3ccc(N(CC)CC)cc3)s2)cc1 the results were OXTR agonist 40.1*, V1aR counter 17.5, OXTR potentiate -17.5, OXTR ag confirm 71.2* and V1R ag counter 3x 101.1*.
Screening Cc1ccc(OCc2nnc(SCC(=O)Nc3sc(C)c(C)c3C#N)n2C)cc1 returned zfTRPN1 agonist 0.2, TRPML3 agonist 0.7, OXTR agonist 20.9*, V1aR counter -0.5, OXTR potentiate -19.3, OXTR ag confirm -1.0 and V1R ag counter 3x -0.7.
Screening Cc1cc(C)cc(OCC(O)CN2CCC(CN3C(=O)c4cccc5cccc(c45)C3=O)CC2)c1 (centres undefined) returned OXTR agonist 24.8*, V1aR counter 16.0, OXTR potentiate -10.9, OXTR ag confirm 3.2 and V1R ag counter 3x 0.9.
For CCOC(=O)/C(C#N)=C/C=C1\C=Cc2ccccc2N1CC the results were zfTRPN1 agonist 0.9, TRPML3 agonist 1.1, OXTR agonist 7.0, V1aR counter 5.0 and OXTR potentiate -1.4.
`NS(=O)(=O)c1ccc(NCCCn2ccnc2)c([N+](=O)[O-])c1` gave OXTR agonist 0.3, V1aR counter 0.2 and OXTR potentiate -4.8.
Screening O=C(O)c1ccc(N/N=C/c2ccc(-c3ccccc3Cl)o2)cc1 returned zfTRPN1 agonist 0.8, TRPML3 agonist 0.1, OXTR agonist 23.1*, V1aR counter 11.6, OXTR potentiate -23.2, OXTR ag confirm 7.8 and V1R ag counter 3x 4.8.
Screening Cc1onc(-c2ccccc2)c1C(=O)NNC(=O)c1ccccc1O returned OXTR agonist -0.5, V1aR counter -0.3 and OXTR potentiate -4.0.
For COc1ccc(Cc2nnc(NC(=O)Nc3ccc(C)cc3)s2)cc1OC the results were OXTR agonist -1.2, V1aR counter 0.5 and OXTR potentiate -7.1.
`CCOc1ccc(S(=O)(=O)Nc2ccc(C(=O)N3CCCC3)cc2)cc1` gave OXTR agonist 3.6, V1aR counter 3.2 and OXTR potentiate -9.2.
COc1ccc2c3c(cccc13)C(=O)N(O)C2=O was read as zfTRPN1 agonist -0.6, TRPML3 agonist 0.2, OXTR agonist -1.8, V1aR counter -1.8 and OXTR potentiate 6.8.
For Cc1onc(-c2ccccc2)c1C(=O)Nc1ncc([N+](=O)[O-])s1 the results were OXTR agonist 20.6*, V1aR counter 9.6, OXTR potentiate -13.7, OXTR ag confirm 15.8 and V1R ag counter 3x 11.8.
CC(NCC(O)COc1ccc2ccccc2c1)c1ccccc1 (centres undefined) was read as OXTR agonist 21.9*, V1aR counter 13.3, OXTR potentiate -17.9, OXTR ag confirm 10.1 and V1R ag counter 3x 7.4.
